As usually defined, the IC50 is the concentration needed to halve the response being measured. In general, half-life refers to the time needed for the level to fall by half in the phase considered.

The target in data set [1] is Potassium voltage-gated channel subfamily A member 5 (Homo sapiens) (UniProt P22460). Put plainly: Inhibition of Kv1.5 potassium channel by whole cell patch clamp. The method, boiled down:
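Currents were recorded by whole-cell patch clamp from MEL-C88 cells. Each compound was tested three times at 4–5 concentrations, each experiment on a different cell. IC50 came from a Hill-equation fit of the reduction in area under the current curve.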
For orientation: Patch clamp records ionic current or voltage across a cell membrane.

Data set [2] concerns the target Potassium voltage-gated channel subfamily A member 3 (Homo sapiens, UniProt P22001). Nature of the data set: Inhibition of Kv1.3 potassium channel expressed in mouse L929 cells by whole cell patch clamp. It is filed as cell-based. The method, boiled down:
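Currents were evoked by 500 ms pulses to 40 mV every 45 s. Each compound was run three times at 4–5 concentrations, each on a different cell. IC50 came from a Hill fit of the reduction in area under the current curve.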

Data set [3] in a line: Selectivity for Kv1.3 potassium channel over Kv1.5 potassium channel.
Data set [4] is described as follows: Half life in po dosed rhesus monkey. It is filed as ADME, organism-based, Macaca mulatta. Conditions: in vivo.
The nature of data set [5]: Half life in po dosed rat. In kind it is ADME, organism-based. Particulars: in vivo.

Potassium voltage-gated channel subfamily A member 5 (Homo sapiens), sequence (P22460 whole entry): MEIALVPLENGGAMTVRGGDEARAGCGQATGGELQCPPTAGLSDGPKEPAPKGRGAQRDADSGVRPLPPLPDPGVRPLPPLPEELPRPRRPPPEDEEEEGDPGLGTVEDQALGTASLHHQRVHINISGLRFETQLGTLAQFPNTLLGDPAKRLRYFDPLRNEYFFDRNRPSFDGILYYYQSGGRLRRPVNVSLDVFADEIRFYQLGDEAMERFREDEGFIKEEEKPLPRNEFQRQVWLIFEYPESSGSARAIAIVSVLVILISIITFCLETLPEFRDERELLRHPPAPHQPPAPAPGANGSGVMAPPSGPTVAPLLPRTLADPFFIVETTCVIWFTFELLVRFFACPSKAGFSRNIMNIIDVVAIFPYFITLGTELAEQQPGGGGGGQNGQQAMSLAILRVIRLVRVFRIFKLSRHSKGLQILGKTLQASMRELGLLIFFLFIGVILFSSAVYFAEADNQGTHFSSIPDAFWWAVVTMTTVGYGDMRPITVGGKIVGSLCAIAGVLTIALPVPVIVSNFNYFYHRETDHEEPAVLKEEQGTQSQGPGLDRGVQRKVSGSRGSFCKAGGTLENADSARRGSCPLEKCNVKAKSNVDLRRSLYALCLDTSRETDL
Potassium voltage-gated channel subfamily A member 3, sequence (P22001 whole entry): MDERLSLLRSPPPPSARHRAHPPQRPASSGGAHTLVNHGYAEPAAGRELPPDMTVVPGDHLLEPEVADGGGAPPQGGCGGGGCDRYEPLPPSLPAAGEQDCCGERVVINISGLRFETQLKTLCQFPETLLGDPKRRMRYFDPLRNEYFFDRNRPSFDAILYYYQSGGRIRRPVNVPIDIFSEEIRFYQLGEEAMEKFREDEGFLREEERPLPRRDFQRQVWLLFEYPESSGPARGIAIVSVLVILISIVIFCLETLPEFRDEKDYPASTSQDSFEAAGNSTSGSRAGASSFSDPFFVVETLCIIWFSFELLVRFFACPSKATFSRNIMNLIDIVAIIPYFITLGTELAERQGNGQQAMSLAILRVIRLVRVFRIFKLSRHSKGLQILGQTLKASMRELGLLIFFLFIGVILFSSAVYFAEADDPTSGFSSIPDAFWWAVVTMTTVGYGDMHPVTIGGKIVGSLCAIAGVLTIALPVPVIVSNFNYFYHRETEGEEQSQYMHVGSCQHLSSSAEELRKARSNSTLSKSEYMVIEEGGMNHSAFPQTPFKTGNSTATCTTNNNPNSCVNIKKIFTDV

For the compound `c1ccc(OCCCCOc2ncnc3ccccc23)cc1`, the IC50 in data set [1] is 25000 nM.

With `COc1c2occc2c(OCCCCOc2ccccc2)c2c(=O)cc(C)oc12`, the results for the IC50 in data set [2] and in data set [1] were 1500 nM and 2500 nM, respectively. Moreover, in data set [3], the Ratio IC50 (Kv1.5/Kv1.3) turned out to be 1.67.

On to `O=c1c(OCCCCOc2ccccc2)c(-c2ccccc2)oc2ccccc12`, for which the values for the IC50 in data set [2] and in data set [1] were 1000 nM and 10000 nM, respectively. Besides, the Ratio IC50 (Kv1.5/Kv1.3) in data set [3] came out at 10.

With `Cc1cc(=O)c2c(OCCCCOc3ccccc3)c3ccoc3cc2o1`, the IC50 in data set [2] came out at 233 nM; in data set [1], 310 nM. In addition, the Ratio IC50 (Kv1.5/Kv1.3) in data set [3] was found to be 1.33.

In the case of `O=c1ccoc2cc3occc3c(OCCCCOc3ccccc3)c12`, the IC50 in data set [2] worked out at 170 nM; in data set [1], 200 nM.

For the compound `COc1c2ccoc2cc2oc(=O)ccc12` [BERGAPTEN], the IC50 in data set [2] came out at 101000 nM; in data set [1], 177000 nM. In addition, in data set [3], the Ratio IC50 (Kv1.5/Kv1.3) is 1.75.

Turning to `S=c1ccc2c(OCCCCOc3ccccc3)c3ccoc3cc2o1`, the IC50 in data set [2] stood at 17 nM; in data set [1], 380 nM. In addition, the Ratio IC50 (Kv1.5/Kv1.3) in data set [3] worked out at 22.

Take `O=c1ccc2cc3ccoc3c(OCCCCOc3ccccc3)c2o1`: the IC50 in data set [2] and in data set [1] was 1000 nM in each case.

With `O=c1ccc2c(OCCCCOc3ccccc3)cccc2o1`, the IC50 in data set [2] worked out at 150 nM; in data set [1], 520 nM. The Ratio IC50 (Kv1.5/Kv1.3) in data set [3] was found to be 3.47.

As for `c1ccc(OCCCCOC2c3ccccc3Oc3ccccc32)cc1`, the IC50 in data set [2] was 12000 nM; in data set [1], 15000 nM.

On to `COc1c2occc2c(OC)c2c(OCCCCOc3ccccc3)cc(=O)oc12`, for which the values for the IC50 in data set [2] and in data set [1] were 450 nM and 850 nM, respectively. The Ratio IC50 (Kv1.5/Kv1.3) in data set [3] turned out to be 1.89.

Consider `c1ccc(OCCCCOc2cccc3occc23)cc1`, for which the IC50 in data set [2] is 650 nM; in data set [1], 1000 nM.

For the compound `O=c1ccc2c(OCCCCOc3ccccc3)c3ccoc3cc2o1`, the half-life is 6.7 h in data set [4] and 3 h in data set [5]. The IC50 in data set [1] worked out at 45 nM.

As to `O=C1c2ccccc2C(=O)c2c(OCCCCOc3ccccc3)cccc21`, the IC50 turned out to be 7000 nM in data set [2] and 10000 nM in data set [1]. Further, in data set [3], the Ratio IC50 (Kv1.5/Kv1.3) was determined as 1.43.

For the compound `Cn1c(=O)cc(OCCCCOc2ccccc2)c2ccccc21`, the IC50 in data set [2] was determined as 670 nM; in data set [1], 1500 nM.

In the case of `O=c1cc(OCCCCOc2ccccc2)c2ccccc2o1`, the IC50 worked out at 890 nM in data set [2] and 1500 nM in data set [1]. Besides, the Ratio IC50 (Kv1.5/Kv1.3) in data set [3] was 1.69.

In data set [2], `c1ccc(OCCCCOc2ccccc2)cc1` registered an IC50 of 20000 nM.

For the compound `c1ccc(OCCCCOc2cccc3ccccc23)cc1`, in data set [2], the IC50 was 15000 nM.

As to `COc1cccc2c(=O)c3ccccc3n(CCCCOc3ccccc3)c12`, the half-inhibitory concentration (IC50) stood at 165 nM in data set [2] and 450 nM in data set [1]. In data set [3], the Ratio IC50 (Kv1.5/Kv1.3) came out at 2.73.

For the compound `c1ccc(OCCCCOc2c3ccccc3nc3occc23)cc1`, the IC50 in data set [2] was found to be 1000 nM; in data set [1], 2000 nM. In addition, the Ratio IC50 (Kv1.5/Kv1.3) in data set [3] was found to be 2.

As to `c1ccc(OCCCCOc2ccnc3ccccc23)cc1`, the IC50 was above 10000 nM in data set [2] and 3500 nM in data set [1]. In data set [3], the Ratio IC50 (Kv1.5/Kv1.3) is below 0.35.

In the case of `COc1c2ccoc2c(OCCCCOc2ccccc2)c2oc(=O)cc(C)c12`, the IC50 in data set [2] came out at 318 nM; in data set [1] it was 280 nM. In addition, in data set [3], the Ratio IC50 (Kv1.5/Kv1.3) was 0.88.

On to `COc1cc2nc3occc3c(OCCCCOc3ccccc3)c2cc1OC`, for which the IC50 in data set [2] worked out at 150 nM; in data set [1] it was 480 nM. Also, in data set [3], the Ratio IC50 (Kv1.5/Kv1.3) turned out to be 3.2.

Turning to `O=c1c2ccccc2n(CCCCOc2ccccc2)c2occc12`, the half-inhibitory concentration (IC50) in data set [2] worked out at 1000 nM; in data set [1], 2000 nM. Further, in data set [3], the Ratio IC50 (Kv1.5/Kv1.3) came out at 2.
